From PubChem
KCNQ1 inh: inhibitors of human KCNQ1 channel, primary screen, cell-based, thallium flux, high-throughput | Potassium voltage-gated channel subfamily KQT member 1 (Homo sapiens), P51787 | CHO-K1 KCNQ1, FluxOR thallium flux fluorescence; stronger effect = higher value | B-score at 10 µM | actives 1.3% (n = 310,000);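 active = compounds whose thallium flux B-score, printed positive for inhibition, exceeds three library SD while starting fluorescence stays within three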;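 also: channel opened by potassium depolarization with thallium stimulus after 20 min compound exposure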
Cl transport mod: KCC2 cotransporter modulators, thallium flux, primary screen, cell-based, HEK293 KCC2, FluoZin-2 fluorescence, MLSMR. actives 2.2% (n = 190,000). B-score of Tl+ flux slope (higher = more flux/activation; lower = inhibition) at 10 µM. Solute carrier family 12 member 5 (Homo sapiens), Q9H2X9. KCC2 cells, thallium flux FluoZin-2 fluorescence;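 active = thallium flux slope and its plate-corrected score both differing from the plate sample mean at a set confidence after two filtering rounds, in either direction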;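 also: slope of fluorescence scaled to starting intensity during 10 to 20 s after thallium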
hERG protect: hERG rescue from dofetilide block, primary screen, cell-based, CHO-hERG, FluxOR thallium flux, dofetilide IC70; Voltage-gated inwardly rectifying potassium channel KCNH2 (Homo sapiens), Q12809; actives 0.51% (n = 310,000); activation (rescue from dofetilide block), less the hit threshold, % at 10 µM; AID 1511, 2009; dofetilide IC70 present;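 active = activation above the mean of controls blocked by dofetilide plus 5 SD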;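 also: thallium influx through hERG after potassium depolarization seen as dye fluorescence rise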
KCNK3 block: human KCNK3 channel inhibitors, primary screen, CHO cells, FluxOR thallium flux, B-score; actives 0.84% (n = 340,000); AID 602410, 2012; B-score at 10 µM; FluxOR fluorescence; stronger effect = lower value;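 active = B-score under library mean minus 4 SD, starting fluorescence ratio at most library mean plus 5 SD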;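 also: more negative B-score means stronger inhibition of thallium flux through KCNK3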
KCNK9 block: KCNK9 potassium channel inhibitors, primary screen, HEK293 cells, thallium flux; FluxOR thallium flux fluorescence; stronger effect = lower value; B-score at 10 µM; actives 1.2% (n = 310,000); Potassium channel subfamily K member 9 (Homo sapiens), Q9NPC2;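 active = ratio B-score over 3 SD below the library mean, with starting fluorescence within 5 SD of its mean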;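 also: negative B-score means less thallium flux so channel inhibition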
Target sequence (Q9NPC2 whole entry, looked up): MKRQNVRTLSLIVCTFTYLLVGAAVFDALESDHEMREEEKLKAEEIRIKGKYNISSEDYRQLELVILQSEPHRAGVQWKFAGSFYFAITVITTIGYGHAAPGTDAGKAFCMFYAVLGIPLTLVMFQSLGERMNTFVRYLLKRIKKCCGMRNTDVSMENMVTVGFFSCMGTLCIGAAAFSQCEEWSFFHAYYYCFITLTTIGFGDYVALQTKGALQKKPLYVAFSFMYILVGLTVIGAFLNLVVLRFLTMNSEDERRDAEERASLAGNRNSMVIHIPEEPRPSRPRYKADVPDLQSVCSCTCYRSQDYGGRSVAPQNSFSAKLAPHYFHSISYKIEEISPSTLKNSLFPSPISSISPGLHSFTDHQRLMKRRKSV
KCNQ1 pot: potentiators or activators of KCNQ1 channel, primary screen, cell-based, thallium flux, high-throughput | Potassium voltage-gated channel subfamily KQT member 1 (Homo sapiens), P51787 | CHO-K1 KCNQ1, thallium flux FluxOR fluorescence; stronger effect = higher value | B-score at 10 µM | actives 0.35% (n = 310,000);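 active = fluorescence ratio B-score, a plate-corrected score, at least three library SD, with initial intensity B-score within 5 SD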
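Schedule – 37 °C overnight plating, 90-min dark dye load, 20-min compound pretreatment · System – stable KCNQ1 CHO-K1 line · Probe or stimulus – thallium- and potassium-containing depolarizing buffer · Measured by – kinetic FluxOR fluorescence, 10 s baseline plus 110 s post-stimulus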
KCNK9 inh conf: KCNK9 potassium channel inhibitors, confirmation, HEK293 cells, thallium flux, duplicate; shares compounds with KCNK9 block; FluxOR thallium flux fluorescence; inhibition, % at 10 µM; actives 43% (n = 4,900);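 active = thallium signal inhibited by more than 5 SD of the compound-free buffer control wells, on both duplicate plates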
Kir2-1 spec: mouse Kir2.1 channel inhibition, confirmation, selectivity assay for KCNK9 modulator project, cell-based, HEK293, thallium flux; inhibition, % at 10 µM; shares compounds with KCNK9 block; AID 492993, 2010; actives 4% (n = 4,900); Kir2.1 cells, FluxOR thallium flux fluorescence;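 active = thallium signal drop more than 5 SD beyond the mean of the no-compound control wells, seen in both duplicate plates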;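 also: signal is fluorescence rise after thallium addition divided by baseline fluorescence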
KCNK9 uninduced: thallium flux in non-induced HEK293 cells, confirmation, counter-screen for KCNK9 inhibitor project, cell-based, second counter screen, non-induced KCNK9-HEK293; shares compounds with KCNK9 block; FluxOR thallium flux; inhibition, % at 10 µM; actives 40% (n = 4,900);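 active = thallium signal drop beyond 5 SD of the untreated control mean, on both duplicate plates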
Of the large screens only hits and unclear results are named; the others gave an inactive call (follow-up assays come after a bar, where shown). Only some compounds are listed: those with a hit (about 4.1% of all), similar ones and a draw of the others.

Cc1nn(-c2ccccc2)c(OC(=O)c2cccs2)c1S(=O)(=O)c1ccccc1	none (no result: Cl transport mod)
O=C(NCc1csc(-c2ccccc2)n1)c1ccco1	none
CCOc1ccccc1/C=N/NC(=O)c1c(C)nc2ccc(Br)cn12	none (no result: Cl transport mod)
CCCCN1CC(COCc2ccccc2)Oc2cccc(Oc3cc(C)c(C)c(C)c3)c2S1(=O)=O (stereo not drawn)	none (no result: KCNQ1 inh, Cl transport mod, hERG protect, KCNK9 block, KCNQ1 pot)
CCN1CCN(c2oc(/C=C/c3ccccc3)nc2C#N)CC1	none
Cc1cc(C(=O)O)cc(S(=O)(=O)Nc2c(C)nn(C)c2C)c1C	none (no result: KCNQ1 inh, Cl transport mod, hERG protect, KCNK9 block, KCNQ1 pot)
CN(c1ccc(F)cc1)S(=O)(=O)c1ccc(Cl)c(C(=O)Nc2ccncc2)c1	none (no result: Cl transport mod)
Cc1cccc(N(CC(=O)Nc2ccccc2-c2ccccc2)S(=O)(=O)c2ccccc2)c1C	none
O=C(NC(=S)NCc1ccc(Cl)cc1)c1ccco1	none (no result: KCNQ1 inh, Cl transport mod, hERG protect, KCNK9 block, KCNQ1 pot)
Cc1ccsc1/C=N/N1CCN(C2c3ccccc3-c3ccccc32)CC1	none | KCNK9 inh conf inactive | Kir2-1 spec inactive | KCNK9 uninduced 27%
CCC1=NN(C(=O)c2ccc(Cl)cc2)C(O)(c2ccccc2)C1 (stereo not drawn)	none (no result: Cl transport mod)
CCOC(=O)N/N=C/c1cc(C)n(-c2cccc3ccccc23)c1C	KCNK9 block -8.31 | KCNK9 inh conf 48.5% | Kir2-1 spec inactive | KCNK9 uninduced 35.5%
CCc1nnc(NC(=O)c2cccnc2)s1	none
CCCN(CCC)C(=O)c1ccc2c(c1)N(CC)C(=O)c1ccccc1S2(=O)=O	none (no result: Cl transport mod)
CCCN(CCC)CC(O)Cn1c2ccccc2c2ccccc21 (stereo not drawn)	none
COc1ccc(CCC(=O)N2CCN(S(=O)(=O)c3cccc(Cl)c3)CC2)cc1	none (no result: KCNQ1 inh, Cl transport mod, hERG protect, KCNK9 block, KCNQ1 pot)
CC1CCN(C(=O)c2ccc3c(Cl)c4c(nc3c2)CCCC4)CC1	none | KCNK9 inh conf inactive | Kir2-1 spec inactive | KCNK9 uninduced inactive
CCC(C)n1c(SCC(=O)NC(=O)Nc2ccc3c(c2)OCCO3)nc2ccccc2c1=O (stereo not drawn)	KCNK3 block -8.74, KCNK9 block -15.2 (no result: Cl transport mod) | KCNK9 inh conf 50.0% | Kir2-1 spec inactive | KCNK9 uninduced 30.0%
COc1ccccc1/C=C(/CC(=O)NCc1ccccc1)c1nc2ccccc2s1	KCNK9 block -9.68 | KCNK9 inh conf 70.5% | Kir2-1 spec inactive | KCNK9 uninduced inactive
CCOC(=O)N=Nc1c(O)n(CC)c2ccccc12	none
COc1ccc(CN2CCN(CC3CC3)CC2CCO)c(C)c1C (stereo not drawn)	none (no result: Cl transport mod)
